The results in this text go back to ChEMBL document CHEMBL5030567, “Macrocyclic Inhibitors of HGF-Activating Serine Proteases Overcome Resistance to Receptor Tyrosine Kinase Inhibitors and Block Lung Cancer Progression” (J Med Chem, 2021).

SMILES strings stand for the structures. Calls of active or inactive are those of the source.

The nature of data set [1]: Stability in mouse plasma assessed as half life. It counts as ADME, cell-free.
Data set [2] in a line: Stability in human plasma assessed as half life. It counts as ADME, cell-free.
Data set [3] can be described thus: Half life in mouse plasma at 20 mg/kg, ip. It counts as ADME, organism-based. As to conditions: for t1/2: in vivo, 20 mg/kg.
The nature of data set [4]: Plasma protein binding in mouse assessed as unbound fraction. It counts as ADME, cell-free.
In a further data set the target is Prothrombin (Homo sapiens, UniProt P00734). Description: Inhibition of recombinant thrombin (unknown origin) using D-Phe-Pip-Arg-pNA as substrate preincubated for 30 mins followed by substrate addition by chromogenic assay.
Data set [5] deals with T1, Hepatocyte growth factor activator serine protease (Homo sapiens, UniProt Q04756).
T1 sequence (Q04756 whole entry): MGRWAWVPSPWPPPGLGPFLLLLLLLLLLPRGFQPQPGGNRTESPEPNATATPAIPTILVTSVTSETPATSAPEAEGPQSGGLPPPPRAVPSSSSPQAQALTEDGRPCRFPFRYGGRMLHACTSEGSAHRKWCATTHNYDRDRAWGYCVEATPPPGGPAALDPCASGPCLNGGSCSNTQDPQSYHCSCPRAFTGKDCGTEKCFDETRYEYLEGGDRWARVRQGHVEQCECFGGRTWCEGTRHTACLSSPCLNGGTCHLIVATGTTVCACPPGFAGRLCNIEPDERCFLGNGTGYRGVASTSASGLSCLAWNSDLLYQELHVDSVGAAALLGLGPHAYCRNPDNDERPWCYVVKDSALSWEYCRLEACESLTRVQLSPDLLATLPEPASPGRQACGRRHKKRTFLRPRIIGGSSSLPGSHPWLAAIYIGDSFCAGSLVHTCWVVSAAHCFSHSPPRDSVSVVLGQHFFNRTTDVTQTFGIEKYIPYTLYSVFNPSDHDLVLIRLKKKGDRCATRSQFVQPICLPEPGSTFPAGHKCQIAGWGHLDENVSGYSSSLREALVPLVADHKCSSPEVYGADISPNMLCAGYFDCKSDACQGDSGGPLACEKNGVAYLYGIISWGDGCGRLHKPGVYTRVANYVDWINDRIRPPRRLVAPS
Description: Inhibition of recombinant human HGFA serine protease domain using Boc-QLR-AMC as substrate preincubated for 30 mins followed by substrate addition by fluorescence based assay. Put shortly:
(§1)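 Inhibitor in 11-point serial dilution (0-20 µM final, 2% DMSO) pre-incubated 30 min at room temperature with enzyme in TNC buffer (25 mM Tris, 150 mM NaCl, 5 mM CaCl2, 0.01% Triton X-100, pH 8). […] Hepsin activated beforehand 24 h at 37°C. Fluorescence ex 380/em 460 nm kinetic; four-parameter fit of velocities; mean of three experiments.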

Another data set has as its target Coagulation factor X (Homo sapiens, UniProt P00742). Description: Inhibition of recombinant C-terminal 10His-tagged human coagulation factor 10a (Leu24 to Lys488 residues) expressed in baculovirus infected Sf9 insect cells using Bz-Ile-Glu-Gly-Arg-pNA as substrate preincubated for 30 mins followed by substrate addition by chromogenic assay.
Data set [6] concerns the target T2, Suppressor of tumorigenicity 14 protein (Homo sapiens, UniProt Q9Y5Y6).
T2 sequence (Q9Y5Y6 whole entry): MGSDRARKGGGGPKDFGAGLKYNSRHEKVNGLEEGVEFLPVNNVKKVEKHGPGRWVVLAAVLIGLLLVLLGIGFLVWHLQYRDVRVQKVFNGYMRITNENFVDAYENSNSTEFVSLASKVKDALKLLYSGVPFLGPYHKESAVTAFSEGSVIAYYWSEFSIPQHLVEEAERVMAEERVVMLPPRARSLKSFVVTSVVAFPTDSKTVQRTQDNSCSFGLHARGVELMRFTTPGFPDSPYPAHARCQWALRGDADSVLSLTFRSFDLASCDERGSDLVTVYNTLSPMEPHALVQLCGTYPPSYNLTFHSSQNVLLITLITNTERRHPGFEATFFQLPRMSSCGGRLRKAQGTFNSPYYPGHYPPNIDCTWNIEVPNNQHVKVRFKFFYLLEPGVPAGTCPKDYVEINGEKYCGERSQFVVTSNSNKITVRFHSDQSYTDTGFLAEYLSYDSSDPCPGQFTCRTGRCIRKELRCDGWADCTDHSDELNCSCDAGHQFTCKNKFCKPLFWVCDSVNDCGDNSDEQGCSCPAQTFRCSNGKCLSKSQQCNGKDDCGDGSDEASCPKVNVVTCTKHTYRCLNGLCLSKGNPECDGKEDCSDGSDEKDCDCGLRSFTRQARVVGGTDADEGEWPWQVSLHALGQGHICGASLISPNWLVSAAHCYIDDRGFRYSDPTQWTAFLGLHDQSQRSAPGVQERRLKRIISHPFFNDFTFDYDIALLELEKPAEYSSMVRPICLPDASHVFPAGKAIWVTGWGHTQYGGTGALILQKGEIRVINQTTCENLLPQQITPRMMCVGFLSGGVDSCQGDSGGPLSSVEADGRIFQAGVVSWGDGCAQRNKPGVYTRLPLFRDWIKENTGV
Description: Inhibition of recombinant human N-terminal met-His6-tagged matriptase catalytic domain (Gly596 to Val855 residues) expressed in Escherichia coli using Boc-QAR-AMC as substrate preincubated for 30 mins followed by substrate addition by fluorescence based assay. A digest of the protocol:
as §1

The target of the next data set is Serine protease hepsin (Homo sapiens, UniProt P05981). In words: Inhibition of recombinant human C-terminal 10-His tagged hepsin (Arg45 to Leu417) expressed in mouse myeloma cells using Boc-QAR-AMC as substrate preincubated for 30 mins followed by substrate addition by fluorescence based assay. It is filed as single protein. Put shortly: as §1
The subject of data set [7] is NCI-H596. In words: Inhibition of pro-HGF stimulated cell growth in human H596 cells at […] by ELISA. It counts as functional, cell-based. As to conditions: dose 33.3 µM. On the technique in general: In an ELISA, binding on a coated surface is turned into a signal by an enzyme label.
A further data set has as its system HCC827. Description: Cytotoxicity against human HCC827 cells assessed as reduction in cell viability at 20 nM after 72 hrs in presence of pro-HGF by crystal violet staining based assay. It counts as functional. Put shortly:
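HCC827 cells treated with gefitinib (20 nM) with or without pro-HGF (100 ng/ml) and with compound (0.1-1 µM). Viability by crystal violet staining after 72 h. Means±S.E.M., n=3-5; one-way ANOVA with Dunnett's test versus gefitinib plus pro-HGF.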

The subject of another data set is EBC-1. Description: Cytotoxicity against human EBC-1 cells assessed as reduction in cell viability preincubated with pro-HGF for 24 hrs followed by compound addition and measured after 48 hrs by CellTiter-Glo assay. It is filed as functional, cell-based. In general terms: Cellular ATP, detected with luciferase, serves as a proxy for viable cell number.
Data set [8] has as its system NCI-H596. Description: Inhibition of pro-HGF stimulated cell growth in human H596 cells at 500 nM by ELISA. It counts as functional, cell-based.
Data set [9] has as its system NCI-H596. Description: Antitumor activity against human NCI-H596 cells xenografted in hHGF knock in NSG mouse assessed as tumor growth inhibition at 40 mg/kg, po administered daily for 25 days. As to conditions: time 25.0 day. It counts as functional, organism-based. A digest of the protocol: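 Prevention design in female hHGF-KI NSG mice injected with ten million H596 cells. Oral dosing at 40 mg/kg daily began immediately after injection and ran for 25 days. Tumor growth tracked, n=3-5 per group, Dunnett's test versus control.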
Background: Xenograft models place foreign cells or tissue in a host animal.

Data set [10] has as its system NCI-H596. Description: Antitumor activity against human NCI-H596 cells xenografted in hHGF knock in NSG mouse assessed as tumor growth inhibition at 40 mg/kg, po administered daily for 14 to 16 days. It is filed as functional, organism-based. As to conditions: time 14-16 day. Put shortly: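 Female hHGF-KI NSG mice given 2 million H596 cells, or males given 0.5 million. Dosing started at tumor volume ~40 or ~350 mm3. Daily oral dosing at 40 mg/kg for 16 or 14 days. Tumor growth compared with control-treated mice by ANOVA with Dunnett's test, n=3-6 per group.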

With `CC(=O)N[C@H]1CCCCNC(=O)CC[C@@H](C(=O)N[C@@H](CCCNC(=N)N)C(=O)c2nc3ccccc3s2)NC(=O)[C@H](CC(C)C)NC1=O`, the t1/2 in data set [1] is 4.57 h; in data set [2] it was above 4.82 h; in [3], 0.71 h. The fraction unbound (commonly the share of the substance not bound to proteins or other matrix) in [4] is 0.184. Moreover, at Prothrombin, the half-inhibitory concentration (IC50) (commonly the midpoint of a concentration-inhibition curve) was above 20 µM.

Consider `CC(=O)N[C@H]1CC(=O)NCCCC[C@@H](C(=O)N[C@@H](CCCNC(=N)N)C(=O)c2nc3ccccc3s2)NC(=O)[C@H]([C@@H](C)O)NC1=O`, for which the IC50 amounted to 11.8 µM in data set [5], 13.3 µM at Coagulation factor X, 0.0037 µM in data set [6] and 0.0058 µM on Serine protease hepsin. Further, the t1/2 in data set [1] turned out to be 3.21 h; in [2], 4.142 h.

`CC(=O)N[C@H]1CC(=O)NCCCC[C@@H](C(=O)N[C@@H](CCCNC(=N)N)C(=O)c2nc3ccccc3s2)NC(=O)[C@H](C(C)C)NC1=O`: the t1/2 in [1] and in data set [2] was above 4.818 h each time.

Regarding `CC(=O)N[C@H]1CC(=O)NCCCC[C@@H](C(=O)N[C@@H](CCCNC(=N)N)C(=O)c2nc3ccccc3s2)NC(=O)[C@H](CCC(N)=O)NC1=O`, the t1/2 in data set [1] and in data set [2] was above 4.818 h in each case. Besides, the IC50 at Coagulation factor X is above 20 µM.

Take `CC(=O)N[C@H]1CCCCNC(=O)C[C@@H](C(=O)N[C@@H](CCCNC(=N)N)C(=O)c2nc3ccccc3s2)NC(=O)[C@H](CC(C)C)NC1=O`: the IC50 in data set [5] was above 20 µM; in data set [6], 0.02 µM; on Prothrombin, above 20 µM. Further, the t1/2 in [1] was 2.97 h; in data set [2] it was above 4.82 h. Also, in data set [4], the fraction unbound is 0.853.

`CC(=O)N[C@H]1CCCCNC(=O)CC[C@@H](C(=O)N[C@@H](CCCNC(=N)N)C(=O)c2nc3ccccc3s2)NC(=O)[C@H](CCCNC(=N)N)NC1=O`: the t1/2 in data set [1] worked out at 2.6 h; in data set [2] it was 2.52 h. Also, the IC50 at Coagulation factor X was 0.155 µM; at Prothrombin, above 20 µM. Besides, the fraction unbound in data set [4] came to 0.259.

Take `CSCC[C@@H]1NC(=O)[C@@H](NC(C)=O)CC(=O)NCCCC[C@@H](C(=O)N[C@@H](CCCNC(=N)N)C(=O)c2nc3ccccc3s2)NC1=O`: the t1/2 in data set [1] and in data set [2] was above 4.818 h throughout.

Turning to `CC(=O)N[C@H]1CC(=O)NCCCC[C@@H](C(=O)N[C@@H](CCCNC(=N)N)C(=O)c2nc3ccccc3s2)NC(=O)CNC1=O`, the t1/2 in data set [1] and in data set [2] was above 4.818 h throughout.

For `N=C(N)Nc1ccc(C(=O)Oc2ccc3cc(C(=N)N)ccc3c2)cc1`, the inhibition entry in the data set on NCI-H596 [7] is “Active”.

For the compound `CC(=O)N[C@H]1CC(=O)NCCCC[C@@H](C(=O)N[C@@H](CCCNC(=N)N)C(=O)c2nc3ccccc3s2)NC(=O)[C@H](Cc2ccccc2)NC1=O`, the t1/2 in data set [1] was above 4.818 h; in data set [2] it was above 4.818 h; in data set [3] it was 1.61 h. Also, on Serine protease hepsin, the IC50 amounted to 0.017 µM.

`CC(=O)N[C@H]1CC(=O)NCCCC[C@@H](C(=O)N[C@@H](CCCNC(=N)N)C(=O)c2nc3ccccc3s2)NC(=O)[C@H](CC(N)=O)NC1=O`: the t1/2 in [1] and in [2] was above 4.818 h throughout.

For the compound `COc1cc2ncnc(Nc3ccc(F)c(Cl)c3)c2cc1OCCCN1CCOCC1`, in the data set with HCC827, the outcome was inactive.

Turning to `CC(=O)N[C@H]1CC(=O)N(C)CCCC[C@@H](C(=O)N[C@@H](CCCNC(=N)N)C(=O)c2nc3ccccc3s2)NC(=O)[C@H](CC(C)C)NC1=O`, the 50% inhibitory concentration (IC50) in data set [5] amounted to 12 µM. In addition, the t1/2 in [1] and in data set [2] was above 4.82 h each time. Besides, in data set [3] (plasma), the half-life (commonly the time needed for the level to fall by half in the phase considered) was 0.553 h.

On to `CC(=O)N[C@H]1CC(=O)NCCCC[C@@H](C(=O)N[C@@H](CCCNC(=N)N)C(=O)c2nccs2)NC(=O)[C@H](CC(C)C)NC1=O`, for which the IC50 in [5] is above 20 µM. For the same compound, the t1/2 in data set [1] and in data set [2] was above 4.818 h throughout.

`Cn1cc(-c2ccc3nnc(C(F)(F)c4ccc5ncccc5c4)n3n2)cn1`: in the data set on EBC-1, the result was inactive. For the same compound, in the data set on NCI-H596 [8], the inhibition result is “Active”. Also, the outcome in the data set on NCI-H596 [9] and with NCI-H596 [10] was Active.

Consider `CC(=O)N[C@H]1CC(=O)NCCCC[C@@H](C(=O)N[C@@H](CCCNC(=N)N)C(=O)c2nc3ccccc3s2)NC(=O)[C@H](Cc2ccc(O)cc2)NC1=O`, for which the IC50 in [5] was above 20 µM. In addition, the t1/2 in data set [1] is 4.613 h; in data set [2], above 4.818 h.

In the case of `CC(=O)N[C@H]1CC(=O)NCCCC[C@@H](C(=O)N[C@@H](CCCNC(=N)N)C(=O)c2nc3ccccc3s2)NC(=O)[C@H](C)NC1=O`, the t1/2 in [1] was determined as 4.353 h; in [2] it was 3.602 h. Also, the IC50 on Coagulation factor X was above 20 µM.
